# Source: ChEMBL document CHEMBL4049456, “Identification of 4-(Aminomethyl)-6-(trifluoromethyl)-2-(phenoxy)pyridine Derivatives as Potent, Selective, and Orally Efficacious Inhibitors of the Copper-Dependent Amine Oxidase, Lysyl Oxidase-Like 2 (LOXL2)” (J Med Chem, 2017)
# Experiments:
# Lysyl oxidase homolog 2 [1] = target: T1, Lysyl oxidase homolog 2 (Homo sapiens, UniProt Q9Y4K0); assay: Inhibition of human LOXL2 expressed in CHO cells assessed as reduction of H2O2 production from oxidative deamination of DAP preincubated for 2 hrs followed by substrate addition in presence of 0.1% BSA measured every 2 mins for 1 hr by amplex red reagent-based fluorescence assay; assay type: cell-based
# T1 sequence (Q9Y4K0 whole entry): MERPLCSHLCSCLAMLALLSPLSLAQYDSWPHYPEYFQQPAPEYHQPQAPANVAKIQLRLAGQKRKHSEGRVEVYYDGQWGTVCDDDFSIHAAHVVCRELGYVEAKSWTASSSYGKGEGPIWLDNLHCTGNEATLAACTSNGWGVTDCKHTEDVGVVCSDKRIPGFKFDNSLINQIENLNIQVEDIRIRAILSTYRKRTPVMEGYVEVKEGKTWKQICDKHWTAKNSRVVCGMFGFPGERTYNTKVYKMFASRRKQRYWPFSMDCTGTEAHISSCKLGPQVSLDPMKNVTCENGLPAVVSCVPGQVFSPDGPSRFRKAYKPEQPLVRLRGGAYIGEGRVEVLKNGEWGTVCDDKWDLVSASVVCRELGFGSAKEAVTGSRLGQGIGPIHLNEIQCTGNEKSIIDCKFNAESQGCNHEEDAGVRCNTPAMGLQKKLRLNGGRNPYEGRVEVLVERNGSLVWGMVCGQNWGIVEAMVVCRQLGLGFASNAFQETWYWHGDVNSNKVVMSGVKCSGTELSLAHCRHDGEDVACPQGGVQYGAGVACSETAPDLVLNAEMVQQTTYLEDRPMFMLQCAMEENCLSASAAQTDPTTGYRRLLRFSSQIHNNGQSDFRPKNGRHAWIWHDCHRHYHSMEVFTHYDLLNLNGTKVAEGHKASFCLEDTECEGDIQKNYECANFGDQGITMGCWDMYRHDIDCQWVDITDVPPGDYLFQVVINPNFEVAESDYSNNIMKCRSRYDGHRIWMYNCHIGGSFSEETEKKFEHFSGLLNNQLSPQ
# Lysyl oxidase homolog 2 [2] = target: T1, Lysyl oxidase homolog 2; assay: (§1) Inhibition of recombinant human LOXL2 expressed in human whole blood assessed as reduction of H2O2 production from oxidative deamination of DAP preincubated for 2 hrs followed by substrate addition measured every 2 mins for 1 hr by amplex red reagent-based fluorescence assay
# [3] = target: T2, Lysyl oxidase homolog 2 (Homo sapiens) (UniProt Q9Y4K0); assay: as §1
# T2 sequence (whole entry): T1 sequence (Q9Y4K0 whole entry)
# Mus musculus [4] = assay: Toxicity in C57BL/6 mouse assessed as body weight loss at 3 to 60 mg/kg, po qd administered 15 days starting 1 day prior to bleomycin instillation; assay type: organism-based; conditions: in vivo
# [5] = target: T3, Diamine oxidase [copper-containing] (Homo sapiens) (UniProt P19801); assay: Inhibition of recombinant human DAO assessed as reduction of H2O2 production from oxidative deamination of DAP at 10 uM preincubated for 2 hrs followed by substrate addition measured every 2 mins for 1 hr by amplex red reagent-based fluorescence assay
# T3 sequence (whole entry): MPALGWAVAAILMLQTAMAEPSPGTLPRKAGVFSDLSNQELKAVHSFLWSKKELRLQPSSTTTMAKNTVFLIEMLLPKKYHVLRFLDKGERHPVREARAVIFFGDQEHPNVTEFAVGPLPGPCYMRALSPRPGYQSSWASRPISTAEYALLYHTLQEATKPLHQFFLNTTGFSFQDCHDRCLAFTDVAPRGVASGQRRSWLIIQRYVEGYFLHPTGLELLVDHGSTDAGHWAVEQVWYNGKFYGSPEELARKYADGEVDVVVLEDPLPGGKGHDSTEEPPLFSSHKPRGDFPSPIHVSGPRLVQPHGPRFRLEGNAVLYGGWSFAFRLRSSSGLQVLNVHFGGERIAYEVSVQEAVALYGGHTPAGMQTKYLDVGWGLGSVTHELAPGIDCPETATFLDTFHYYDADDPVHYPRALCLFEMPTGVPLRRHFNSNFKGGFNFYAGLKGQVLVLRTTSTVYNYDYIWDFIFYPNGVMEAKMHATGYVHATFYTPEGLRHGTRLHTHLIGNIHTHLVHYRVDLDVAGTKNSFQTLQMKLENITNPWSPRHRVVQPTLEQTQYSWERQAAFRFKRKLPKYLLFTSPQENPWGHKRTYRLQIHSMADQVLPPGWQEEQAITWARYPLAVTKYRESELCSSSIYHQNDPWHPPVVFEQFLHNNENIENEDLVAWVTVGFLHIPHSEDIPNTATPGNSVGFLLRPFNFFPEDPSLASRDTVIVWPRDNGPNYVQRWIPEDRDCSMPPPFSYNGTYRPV
# In short: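 Purified recombinant human DAO was preincubated with compound for 2 h and DAP used as substrate. Percent inhibition was calculated against vehicle and enzyme-free controls.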
# Lysyl oxidase homolog 2 [6] = target: T1, Lysyl oxidase homolog 2; assay: Inhibition of human LOXL2 expressed in CHO cells assessed as reduction of H2O2 production from oxidative deamination of DAP preincubated for 2 hrs followed by substrate addition measured every 2 mins for 1 hr by amplex red reagent-based fluorescence assay; assay type: cell-based
# Mus musculus [7] = assay: Toxicity in C57BL/6 mouse assessed as mortality at 3 to 60 mg/kg, po qd administered 15 days starting 1 day prior to bleomycin instillation; assay type: organism-based; conditions: in vivo
# In short: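 Male C57BL/6 mice, 6 to 7 weeks old. Lung fibrosis induced by a single oropharyngeal bleomycin dose (1.5 U/kg). Compound given orally once daily at 3, 10, 30 or 60 mg/kg for 15 days, starting 1 day before bleomycin. Mortality and body weight loss monitored; lungs taken at day 14 post-bleomycin.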
# [8] = target: T2, Lysyl oxidase homolog 2 (Homo sapiens); assay: Irreversible inhibition of human LOXL2 assessed as reduction of H2O2 production from oxidative deamination of DAP at 1000 times IC50 preincubated for 2 hrs followed by compound washout and subsequent incubation for 2 hrs prior to substrate addition measured every 2 mins for 40 mins by amplex red reagent-based fluorescence assay relative to control
# In short: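 Wells were washed repeatedly with PBS and equilibrated for 2 h. Recovered activity was then compared with nonwashed controls.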
# [9] = Cmax in C57BL/6 mouse lung at 30 mg/kg, po by LC-MS/MS analysis; assay type: ADME, organism-based; set-up: dose 30 mg/kg, route oral
# In short: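 Normal C57BL/6 mice, n = 3 per time point, received a single oral 30 mg/kg dose formulated in 0.5% methylcellulose.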
smiles,measurement,setting,value
Cl.NCc1cc(Oc2cccc(C(=O)N3C[C@@H](O)[C@H](F)C3)c2)nc(C(F)(F)F)c1 (racemic),IC50,Lysyl oxidase homolog 2 [1],100 nM
same,IC50,Lysyl oxidase homolog 2 [2],870 nM
same,IC90,[3],5.4 µM
same,Activity,Mus musculus [4],< 5%
same,inhibition,[5],< 10%
same,IC50,Lysyl oxidase homolog 2 [6],78 nM
same,Activity,Mus musculus [7],Non-Toxic
same,inhibition,[8],77%
same,Cmax,[9],21 µM
